Data from paper PMC4178936 (The Journal of General Physiology, 2014).
Read-outs that look alike come from different tables or passages of the source. Each block holds one compound with its values, some of them ahead of it.

How the values were obtained:
[1] = molecular target: T1, K1250A CFTR (Homo sapiens, UniProt P13569, K1250A); assay: Macroscopic nonhydrolytic closing rate of K1250A CFTR after ATP removal; assay type: biochemical
Procedure, shortened: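 Nonhydrolytic closure of K1250A CFTR was studied in inside-out oocyte patches at 25°C, with channels gating in 10 mM MgATP after PKA prephosphorylation. The rate was the inverse of a single-exponential fit to current decay after ATP removal, normalized to same-patch control. Parent-compound series was recorded at −40 mV, fragment series at −20 mV. Mean ± SEM of at least five.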

[2] = molecular target: T1, K1250A CFTR; assay: Macroscopic pore-block/permeation assay on locked-open K1250A CFTR currents; assay type: biochemical; settings: for fractional current of locked-open K1250A CFTR: 210 µM NPPB, 32 mM 3NB, 20 mM 3PP
Procedure, shortened: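 K1250A channels were locked open by removing 10 mM MgATP, in inside-out oocyte patches at 25°C, −80 and 60 mV. Test compounds were applied briefly alone or pairwise (head fragment 32 mM, tail fragment 20 mM, parent 210 µM). Tail stock 50 mM was titrated with sulfuric acid (~0.45 mol/mol), so sulfate 1–20 mM was tested separately. Fractional current = quasi-steady drug current ÷ mean pre/post current. Apparent KI came from dose–response fits.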

[3] = molecular target: T1, K1250A CFTR; assay: Steady-state versus locked-open K1250A CFTR currents; assay type: biochemical; settings: 32 mM 3NB, 20 mM 3PP; 10 mM ATP; −20 mV
Procedure, shortened: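 K1250A CFTR was recorded at −20 mV in 10 mM ATP, 25°C. Head (32 mM) or tail (20 mM) fragment was applied for long periods to channels gating at steady state (I/Icontrol), and briefly to locked-open channels after ATP removal (i/icontrol). Po change = (I/Icontrol)/(i/icontrol).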

[4] = molecular target: T2, WT CFTR (Homo sapiens, UniProt P13569); assay: Single-channel steady-state kinetic analysis of WT CFTR; assay type: biochemical; settings: 20 mM 3PP, −80 mV
T2 sequence (P13569 whole entry, the tested form may be a part): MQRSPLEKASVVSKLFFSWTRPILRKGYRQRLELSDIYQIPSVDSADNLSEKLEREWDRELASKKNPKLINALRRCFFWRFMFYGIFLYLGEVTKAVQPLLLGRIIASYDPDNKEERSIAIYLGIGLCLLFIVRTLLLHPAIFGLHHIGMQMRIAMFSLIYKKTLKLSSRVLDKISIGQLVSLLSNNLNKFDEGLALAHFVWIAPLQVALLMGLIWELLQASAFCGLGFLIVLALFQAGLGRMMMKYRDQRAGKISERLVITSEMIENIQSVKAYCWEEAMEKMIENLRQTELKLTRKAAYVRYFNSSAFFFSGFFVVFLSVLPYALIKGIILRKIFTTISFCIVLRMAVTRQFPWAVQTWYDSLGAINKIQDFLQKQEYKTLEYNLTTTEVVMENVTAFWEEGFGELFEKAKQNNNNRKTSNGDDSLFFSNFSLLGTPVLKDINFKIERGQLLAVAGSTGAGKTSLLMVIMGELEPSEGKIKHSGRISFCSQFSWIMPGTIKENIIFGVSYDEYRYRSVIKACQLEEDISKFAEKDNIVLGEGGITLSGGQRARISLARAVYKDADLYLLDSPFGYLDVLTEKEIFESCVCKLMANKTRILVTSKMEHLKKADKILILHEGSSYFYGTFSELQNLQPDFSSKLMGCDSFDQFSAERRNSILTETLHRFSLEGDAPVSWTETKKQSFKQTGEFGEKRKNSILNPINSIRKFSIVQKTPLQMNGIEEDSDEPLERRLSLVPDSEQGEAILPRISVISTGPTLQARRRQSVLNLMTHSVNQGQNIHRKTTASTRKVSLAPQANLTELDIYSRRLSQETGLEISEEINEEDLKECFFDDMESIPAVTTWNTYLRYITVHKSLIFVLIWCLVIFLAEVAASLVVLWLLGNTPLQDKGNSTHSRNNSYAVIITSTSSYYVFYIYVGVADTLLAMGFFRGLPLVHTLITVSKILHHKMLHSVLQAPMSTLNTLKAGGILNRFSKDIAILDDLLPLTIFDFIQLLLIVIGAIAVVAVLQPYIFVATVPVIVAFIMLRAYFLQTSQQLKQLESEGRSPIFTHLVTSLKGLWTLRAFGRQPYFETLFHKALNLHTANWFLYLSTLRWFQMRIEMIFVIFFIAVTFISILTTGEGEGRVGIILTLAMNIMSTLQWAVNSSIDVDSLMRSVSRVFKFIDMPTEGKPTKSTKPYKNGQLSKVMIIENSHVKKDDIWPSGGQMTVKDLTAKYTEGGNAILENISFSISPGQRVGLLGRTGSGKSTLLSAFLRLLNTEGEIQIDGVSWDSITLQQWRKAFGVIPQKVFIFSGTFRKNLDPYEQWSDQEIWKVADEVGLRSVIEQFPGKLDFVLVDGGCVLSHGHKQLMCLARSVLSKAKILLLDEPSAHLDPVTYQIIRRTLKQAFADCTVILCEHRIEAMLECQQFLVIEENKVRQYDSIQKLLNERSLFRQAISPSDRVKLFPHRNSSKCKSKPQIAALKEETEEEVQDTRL
Procedure, shortened: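 Steady-state WT CFTR gating was recorded after PKA prephosphorylation, in 2 mM ATP at −80 mV and 25°C. Patches held one active channel for the 32 mM head fragment, or one to four for the 20 mM tail fragment. Traces were filtered at 100 Hz (control, tail) or 50 Hz (head) and idealized by half-amplitude threshold. Events were fitted by maximum likelihood to a closed-open-blocked scheme (dead times 4 and 6 ms), yielding τb and τib.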

[5] = molecular target: T2, WT CFTR; assay: Macroscopic; assay type: biochemical
Procedure, shortened: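 Human WT CFTR from cRNA (0.1–10 ng) was expressed in Xenopus oocytes; excised inside-out patches at 25°C, NMDG-Cl solutions, bath pH 7.1. Channels were prephosphorylated with 300 nM PKA catalytic subunit and gated in 2 mM MgATP ± test compound. Current decay after sudden ATP removal was fitted to a single exponential (rate = 1/τ), normalized to same-patch control and rescaled by pooled control mean. Mean ± SEM, n ≥ 5.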

[6] = molecular target: CFTR gating site (Homo sapiens, UniProt P13569); assay type: biochemical
Chain of CFTR gating site (P13569 whole entry): as the sequence (P13569 whole entry, the tested form may be a part) above
Procedure, shortened: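 Gating-site Kd was taken as the apparent K1/2 for stimulation of WT CFTR open probability at −80 mV, from Hill fits to Po dose–response curves, with binding assumed voltage independent. ΔG°binding = kT·ln(Kd).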

[7] = molecular target: T2, WT CFTR; assay: Steady-state macroscopic WT CFTR currents; assay type: biochemical
[8] = molecular target: CFTR pore-binding site (Homo sapiens, UniProt P13569, K1250A); assay: Estimated dissociation constants and free enthalpies of binding in the pore; assay type: biochemical; settings: Kd(0) estimate for binding in the pore
Chain of CFTR pore-binding site (P13569 whole entry K1250A): as the sequence (P13569 whole entry, the tested form may be a part) above, with K1250A counted along it

[9] = molecular target: T3, E1371S CFTR (Homo sapiens, UniProt P13569, E1371S); assay type: biochemical; settings: 80 mM MOPS−; −120 mV
T3 sequence (P13569 whole entry E1371S): as the sequence (P13569 whole entry, the tested form may be a part) above, with E1371S counted along it
Procedure, shortened: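 E1371S CFTR channels were locked open in inside-out oocyte patches at 25°C, phosphorylated by PKA or endogenously. After ATP removal, test compound was applied briefly with or without 80 mM MOPS− (MOPS solutions pH 7.2, ~50% ionized). Fractional current = quasi-steady current in drug ÷ mean of pre- and post-exposure currents. Apparent KI was taken from dose–response fits. Mean ± SEM, n ≥ 5.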

[10] = molecular target: T3, E1371S CFTR; settings: read-out: apparent KI for pore block; −120 mV; ref Csanády and Töröcsik, 2014; cited from earlier work
[11] = tested on: ΔF508 CFTR; settings: in vitro, cited from earlier work

T1 sequence (P13569 whole entry K1250A, the tested form may be a part): as the sequence (P13569 whole entry, the tested form may be a part) above, with K1250A counted along it

acceleration of K1250A closing rate ([1]; 20 mM 3PP, −20 mV): ~20%
effects on unitary currents ([2]; 20 mM 3PP-sulfate): ~10%
fractional current of locked-open K1250A CFTR ([2]; 60 mV): ~1.11
EC50 ([2]; K1/2 for enhancement of locked-open K1250A current, 60 mV, tentative Hill fit): ~10 mM
enhancement of the rate of ion flow through locked-open K1250A channels ([2]; positive voltages (60 mV), high 3PP concentrations): ~10%
fractional current of locked-open K1250A CFTR ([2]; −80 mV): ~0.91
effect on Po of K1250A CFTR [3]: no change in Po
effect on mean burst duration τb ([4]; 32 mM 3NB, 2 mM ATP): prolonged τb
effect on mean interburst duration τib ([4]; 32 mM 3NB, 2 mM ATP): did not affect τib
stimulation of single-channel Po ([4]; 32 mM 3NB, 2 mM ATP): twofold
slowing of WT CFTR hydrolytic closing rate ([5]; 20 mM 3PP-sulfate, −80 mV): ~2.5 fold
Kd [6]: 6 mM
stimulation of open probability for WT CFTR ([7]; high concentrations, −80 mV, macroscopic): two- to threefold
Kd ([8]; assuming z = 0.1): 12.6 mM
Kd ([8]; assuming z = 0.2): 16 mM
Kd ([8]; assuming z = 0.5): 32 mM
Compound: NCCCc1ccccc1 [3PP, 3-phenylpropylamine]
effect on unitary current amplitude [4]: little affected unitary current amplitude

effect on K1250A closing rate ([1]; 80 mM MOPS−, −40 mV): neither affected K1250A closing rate
reduction of macroscopic current through locked-open E1371S channels [9]: ~90%
effect on WT CFTR closing rate ([5]; 80 mM MOPS−, −120 mV): little affected
Compound: O=S(=O)(O)CCCN1CCOCC1 [MOPS^−, reference compound]
Ki [10]: 8.3 mM

sulfate concentration yielding maximal pore block ([2]; −80 mV, anomalous dose dependence): ~5 mM
effect on WT CFTR closing rate ([5]; 10 mM sulfate): did not affect WT CFTR closing rate
effect on WT CFTR open probability / gating ([7]; 10 mM sulfate): little effect
Compound: O=S(=O)(O)O [sulfate]
effect on locked-open channel currents ([2]; 60 mV): did not affect locked-open channel currents

Compound: CC(C)(C)c1cc(C(C)(C)C)c(NC(=O)c2c[nH]c3ccccc3c2=O)cc1O [VX-770]
stimulation of ΔF508 CFTR currents ([11]; ref Kopeikin et al., 2014): 10–20 fold
stimulation of ΔF508 CFTR currents ([11]; ref Van Goor et al., 2009): ~5 fold
